# Published values collected from several papers.
# Compare with care: the assays were run in different laboratories.
# Target: Serine/threonine-protein kinase Chk1 (CHEK1, Homo sapiens, UniProt O14757)
# Action: inhibitor
# One construct used (O14757 1-476): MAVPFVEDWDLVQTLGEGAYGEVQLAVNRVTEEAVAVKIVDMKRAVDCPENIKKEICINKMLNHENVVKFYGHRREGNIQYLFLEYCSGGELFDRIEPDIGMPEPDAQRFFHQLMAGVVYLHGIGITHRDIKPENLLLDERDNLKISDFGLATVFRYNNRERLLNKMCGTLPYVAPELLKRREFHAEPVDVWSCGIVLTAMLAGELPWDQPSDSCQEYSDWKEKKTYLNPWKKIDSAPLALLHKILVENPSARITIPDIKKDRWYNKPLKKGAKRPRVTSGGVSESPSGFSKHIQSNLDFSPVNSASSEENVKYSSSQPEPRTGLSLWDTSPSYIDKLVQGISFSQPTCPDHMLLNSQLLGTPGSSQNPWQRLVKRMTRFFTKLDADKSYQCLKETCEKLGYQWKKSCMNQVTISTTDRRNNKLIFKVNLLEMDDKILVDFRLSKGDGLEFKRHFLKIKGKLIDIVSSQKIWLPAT
Compound,assay,test system,conditions,inhibition
CN(C)C1CCN(CC#Cc2nn(C3CCCC3)c3nc(NCc4ccccc4)ncc23)C1 (stereo not shown),"enzyme activity, FRET",,10 µM,15%
CCN1CCN(Cc2ccc(NC(=O)c3ccc(C)c(/C=C/c4cnc5[nH]ccc5c4OC)c3)cc2C(F)(F)F)CC1,"target engagement in cells, chemoproteomics",A-375,50 nM,-118%
COc1cccc2c(NCc3ccccc3)nc(-n3c(N)nc4ccccc43)nc12,"target engagement in cells, chemoproteomics",,20 mM,-4.2%
Cc1ccc(Nc2nccc(N(C)c3ccc4c(C)n(C)nc4c3)n2)cc1S(N)(=O)=O,enzyme activity,,10 µM,-6%
Cc1ncc([N+](=O)[O-])n1C(=NO)c1ccccc1C(F)(F)F,enzyme activity,,10 µM,19.2%
CCCS(=O)(=O)Nc1ccc(F)c(C(=O)c2c[nH]c3ncc(-c4ccc(Cl)cc4)cc23)c1F,enzyme activity,,1 µM,< 10%
CCCOc1ccc(/C=C2\SC(=O)NC2=O)cc1,"enzyme activity, mobility shift",,5 µM,-20%
CS(=O)(=O)Nc1cccc(-c2csc(NC(=O)CSc3nc4nccnc4c(=O)n3CCc3ccccc3)n2)c1,enzyme activity,,10 µM,-3%
CCOc1cc(-c2nncn2C)ccc1Nc1ncc2cc(C)nc(NCC(C)(C)C)c2n1,"enzyme activity, FRET",,1 µM,< 15%
COc1cc2ncnc(Nc3ccc(Oc4ccccc4)c(C)c3C)c2cc1OC,enzyme activity,,1 µM,1%
CNC(=O)c1cc(Oc2ccc(NC(=O)Nc3ccc(Cl)c(C(F)(F)F)c3)cc2)ccn1,enzyme activity,,10 µM,-27%
CCN1CCN(Cc2ccc(NC(=O)c3ccc(C)c(Oc4ccnc5[nH]ccc45)c3)cc2C(F)(F)F)CC1,"target engagement in cells, chemoproteomics",A-375,50 nM,-156%
CNCc1ccc(-c2cc(-c3nc(-c4ccc(S(=O)(=O)C(C)C)cc4)cnc3N)on2)cc1,enzyme activity,,2 µM,52%
